Results reported in ChEMBL document CHEMBL3352121, “Modulation of Activity Profiles for Largazole-Based HDAC Inhibitors through Alteration of Prodrug Properties” (ACS Med Chem Lett, 2014).
The source made the active and inactive calls. The calls are words filed in the database; no cut-off is given here.

Experiments:
[1] = target: T1, Histone deacetylase 8 (Homo sapiens) (UniProt Q9BY41); assay: Inhibition of HDAC8 (unknown origin) at 1 uM incubated for 30 mins in presence of BSA and DTT by fluorescence assay
T1 sequence (whole entry): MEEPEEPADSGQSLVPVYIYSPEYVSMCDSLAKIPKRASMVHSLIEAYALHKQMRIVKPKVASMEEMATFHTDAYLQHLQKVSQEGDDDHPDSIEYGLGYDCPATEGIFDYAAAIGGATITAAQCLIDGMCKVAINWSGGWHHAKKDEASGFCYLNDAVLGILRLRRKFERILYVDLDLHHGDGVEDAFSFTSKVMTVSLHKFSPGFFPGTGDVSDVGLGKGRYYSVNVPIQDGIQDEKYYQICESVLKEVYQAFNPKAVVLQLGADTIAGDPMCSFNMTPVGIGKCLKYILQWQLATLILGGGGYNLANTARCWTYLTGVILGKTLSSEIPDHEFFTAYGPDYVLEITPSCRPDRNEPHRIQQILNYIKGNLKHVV
In short: (§1)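 Purified HDAC isoforms were tested up to a maximum of 1 μM. IC50 values are averages of duplicate experiments. Disulfide compounds were pretreated with DTT to reduce the disulfide bond.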

Histone deacetylase 9 [2] = target: T2, Histone deacetylase 9 (Homo sapiens, UniProt Q9UKV0); assay: Inhibition of HDAC9 (unknown origin) incubated for 30 mins in presence of BSA and DTT by fluorescence assay; in short: as §1
[3] = target: T3, Protein deacetylase HDAC6 (Homo sapiens, UniProt Q9UBN7); assay: Inhibition of HDAC6 (unknown origin) incubated for 30 mins in presence of BSA and DTT by fluorescence assay; in short: as §1
T3 sequence (Q9UBN7 whole entry): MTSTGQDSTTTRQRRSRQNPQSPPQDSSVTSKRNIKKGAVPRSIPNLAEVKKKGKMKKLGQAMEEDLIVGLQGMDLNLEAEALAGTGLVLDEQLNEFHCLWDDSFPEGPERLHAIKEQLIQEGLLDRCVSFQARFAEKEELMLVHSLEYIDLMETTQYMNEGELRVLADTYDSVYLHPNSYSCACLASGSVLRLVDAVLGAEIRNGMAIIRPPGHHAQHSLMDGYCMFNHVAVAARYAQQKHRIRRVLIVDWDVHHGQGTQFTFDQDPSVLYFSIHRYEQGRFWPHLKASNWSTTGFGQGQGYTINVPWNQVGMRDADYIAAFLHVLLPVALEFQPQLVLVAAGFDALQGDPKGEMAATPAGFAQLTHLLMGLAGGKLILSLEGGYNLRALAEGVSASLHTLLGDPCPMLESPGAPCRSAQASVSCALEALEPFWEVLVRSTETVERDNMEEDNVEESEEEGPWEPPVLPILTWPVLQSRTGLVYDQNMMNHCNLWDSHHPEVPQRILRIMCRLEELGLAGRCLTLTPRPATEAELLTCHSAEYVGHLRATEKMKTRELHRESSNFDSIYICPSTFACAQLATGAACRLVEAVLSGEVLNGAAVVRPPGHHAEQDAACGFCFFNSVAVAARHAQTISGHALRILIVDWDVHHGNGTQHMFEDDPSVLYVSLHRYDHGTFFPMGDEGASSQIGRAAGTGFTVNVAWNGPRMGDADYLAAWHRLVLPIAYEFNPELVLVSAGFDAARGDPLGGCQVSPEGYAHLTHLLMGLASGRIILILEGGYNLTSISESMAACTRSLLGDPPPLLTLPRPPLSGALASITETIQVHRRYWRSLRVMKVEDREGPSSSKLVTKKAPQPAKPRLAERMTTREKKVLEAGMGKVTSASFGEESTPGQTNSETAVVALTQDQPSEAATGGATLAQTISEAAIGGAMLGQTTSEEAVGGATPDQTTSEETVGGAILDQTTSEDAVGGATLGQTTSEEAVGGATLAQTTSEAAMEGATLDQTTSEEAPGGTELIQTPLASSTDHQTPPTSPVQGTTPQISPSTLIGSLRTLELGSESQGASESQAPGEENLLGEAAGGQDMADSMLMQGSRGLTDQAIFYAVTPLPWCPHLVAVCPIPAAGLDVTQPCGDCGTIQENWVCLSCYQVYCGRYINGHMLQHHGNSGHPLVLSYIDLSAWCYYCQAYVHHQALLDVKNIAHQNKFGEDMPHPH

Histone deacetylase 11 = target: T4, Histone deacetylase 11 (Homo sapiens, UniProt Q96DB2); assay: Inhibition of HDAC11 (unknown origin) incubated for 3 hrs in presence of BSA and DTT by fluorescence assay; in short: as §1
T4 sequence (Q96DB2 whole entry): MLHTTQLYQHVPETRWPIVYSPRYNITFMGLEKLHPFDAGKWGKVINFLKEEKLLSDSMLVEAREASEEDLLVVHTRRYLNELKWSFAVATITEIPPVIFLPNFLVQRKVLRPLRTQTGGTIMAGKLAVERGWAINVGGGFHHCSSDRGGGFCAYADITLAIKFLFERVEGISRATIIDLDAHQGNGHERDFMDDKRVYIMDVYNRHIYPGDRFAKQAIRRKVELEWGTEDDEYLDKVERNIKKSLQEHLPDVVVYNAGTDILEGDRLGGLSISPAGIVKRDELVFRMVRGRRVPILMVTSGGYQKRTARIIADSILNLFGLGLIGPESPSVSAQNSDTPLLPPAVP

Histone deacetylase 9 [4] = target: T2, Histone deacetylase 9; assay: Inhibition of HDAC9 (unknown origin) at 1 uM incubated for 30 mins in presence of BSA and DTT by fluorescence assay; in short: as §1
Histone deacetylase 1 = Histone deacetylase 1 (Homo sapiens, UniProt Q13547); assay: Inhibition of HDAC1 (unknown origin) incubated for 30 mins in presence of BSA and DTT by fluorescence assay
[5] = Drug metabolism in tumor of human HCT116 cells xenografted nu/nu mouse assessed largazole thiol formation at 50 mg/kg, po by HPLC-MS method; conditions: in vivo
[6] = Drug metabolism in human HCT116 cells protein lysate solution assessed as largazole thiol formation at 25 ug/mL after 1 hr by HPLC-MS method; format: ADME, cell-based; conditions: hct-116, 1 h
[7] = Drug metabolism in tumor of human HCT116 cells xenografted nu/nu mouse assessed as time for maximum largazole thiol level at 50 mg/kg, ip by HPLC-MS method; format: ADME, organism-based, Neoplasm, HCT-116; design: dose 50 mg/kg, route intraperitoneal; conditions: in vivo
[8] = Drug metabolism in tumor of human HCT116 cells xenografted nu/nu mouse assessed as time for maximum largazole thiol level at 10 mg/kg, ip by HPLC-MS method; format: ADME, organism-based, Neoplasm, HCT-116; design: dose 10 mg/kg, route intraperitoneal; conditions: in vivo
HCT-116 = assay: In vivo inhibition of HDAC in tumor of human HCT116 cells xenografted nu/nu mouse assessed as increase in histone hyperacetylation at 10 mg/kg, ip after 4 to 12 hrs by immunoblotting method; format: functional, organism-based; design: dose 10 mg/kg
In short: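 Mice bearing HCT116 xenografts were dosed intraperitoneally at 10 or 50 mg/kg, or orally at 50 mg/kg. Tumors were excised at 4, 12 and 24 h. Histone hyperacetylation in the tumors was assessed by immunoblot, n = 2.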

T2 sequence (Q9UKV0 whole entry): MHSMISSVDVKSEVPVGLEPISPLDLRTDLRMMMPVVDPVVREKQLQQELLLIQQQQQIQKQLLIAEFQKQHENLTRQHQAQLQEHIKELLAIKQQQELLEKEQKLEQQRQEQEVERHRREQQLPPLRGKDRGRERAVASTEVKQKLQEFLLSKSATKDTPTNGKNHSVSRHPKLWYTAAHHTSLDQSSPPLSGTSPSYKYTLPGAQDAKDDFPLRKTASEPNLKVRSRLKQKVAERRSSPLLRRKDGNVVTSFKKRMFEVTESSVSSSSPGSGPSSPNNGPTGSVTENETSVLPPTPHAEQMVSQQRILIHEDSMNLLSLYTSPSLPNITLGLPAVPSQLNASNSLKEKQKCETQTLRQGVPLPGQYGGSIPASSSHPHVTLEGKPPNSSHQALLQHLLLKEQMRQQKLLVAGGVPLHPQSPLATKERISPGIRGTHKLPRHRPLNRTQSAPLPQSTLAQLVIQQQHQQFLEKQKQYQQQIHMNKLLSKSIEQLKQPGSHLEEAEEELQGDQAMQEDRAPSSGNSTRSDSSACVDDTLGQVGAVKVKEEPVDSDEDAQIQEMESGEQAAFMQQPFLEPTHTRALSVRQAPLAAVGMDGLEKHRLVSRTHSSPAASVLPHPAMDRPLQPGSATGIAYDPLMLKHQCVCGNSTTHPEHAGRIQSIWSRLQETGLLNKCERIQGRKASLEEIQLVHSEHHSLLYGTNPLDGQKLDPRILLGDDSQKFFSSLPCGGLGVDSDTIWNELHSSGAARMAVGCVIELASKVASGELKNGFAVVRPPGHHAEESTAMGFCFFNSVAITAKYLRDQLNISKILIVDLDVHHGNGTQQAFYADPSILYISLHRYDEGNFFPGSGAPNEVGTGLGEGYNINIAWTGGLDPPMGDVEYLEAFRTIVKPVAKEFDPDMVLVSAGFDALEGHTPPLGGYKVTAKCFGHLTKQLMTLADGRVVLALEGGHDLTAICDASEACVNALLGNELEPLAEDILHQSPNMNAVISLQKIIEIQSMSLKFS
Sequence of Histone deacetylase 1 (Q13547 whole entry): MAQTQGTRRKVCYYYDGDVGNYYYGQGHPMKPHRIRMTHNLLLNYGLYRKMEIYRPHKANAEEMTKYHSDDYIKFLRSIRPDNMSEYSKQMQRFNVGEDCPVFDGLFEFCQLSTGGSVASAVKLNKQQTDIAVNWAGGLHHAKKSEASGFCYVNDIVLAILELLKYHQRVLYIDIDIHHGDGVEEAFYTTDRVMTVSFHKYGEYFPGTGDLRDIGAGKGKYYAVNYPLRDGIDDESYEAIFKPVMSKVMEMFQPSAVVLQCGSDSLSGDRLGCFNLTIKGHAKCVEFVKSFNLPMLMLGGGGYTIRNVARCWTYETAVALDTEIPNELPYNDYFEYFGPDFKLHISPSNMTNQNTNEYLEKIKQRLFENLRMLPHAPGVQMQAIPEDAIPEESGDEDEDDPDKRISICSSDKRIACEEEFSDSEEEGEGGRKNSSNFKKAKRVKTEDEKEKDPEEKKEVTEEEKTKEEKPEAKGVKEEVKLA

| inhibition [1] | IC50 (Histone deacetylase 9 [2]) | IC50 [3] | IC50 (Histone deacetylase 11) | inhibition (Histone deacetylase 9 [4]) | IC50 (Histone deacetylase 1) | Drug metabolism [5] | Drug metabolism [6] | Tmax [7] | Tmax [8] | SMILES | inhibition (HCT-116) |
| --- | --- | --- | --- | --- | --- | --- | --- | --- | --- | --- | --- |
| 35% | Not Active | 135 nM | 0.2 nM | < 20% | 0.4 nM | – | – | – | – | CC(C)[C@@H]1NC(=O)[C@]2(C)CSC(=N2)c2csc(n2)CNC(=O)C[C@@H](/C=C/CCSSC[C@H](NC(=O)OC(C)(C)C)C(=O)OC(C)(C)C)OC1=O | – |
| 40% | Not Active | 61 nM | 0.1 nM | < 20% | 0.3 nM | metabolite_notdetected | metabolite_detected | 4 h | 4 h | CC(C)[C@@H]1NC(=O)[C@]2(C)CSC(=N2)c2csc(n2)CNC(=O)C[C@@H](/C=C/CCSSCC/C=C/[C@@H]2CC(=O)NCc3nc(cs3)C3=N[C@@](C)(CS3)C(=O)N[C@@H](C(C)C)C(=O)O2)OC1=O | Active |
